Test results: ChEMBL document CHEMBL5260806, “Hydrogen peroxide activated quinone methide precursors with enhanced DNA cross-linking capability and cytotoxicity towards cancer cells” (Eur J Med Chem, 2017)
Active and inactive are the calls of the source. The rule behind the calls is not given here.

Experiments:
UO-31 = experiment: Anticancer activity against human UO-31 cells assessed inhibition of cell growth after 48 hrs by CellTiter-Glo luminescent assay; assay type: functional, cell-based; conditions: UO-31, 48 h
In short: (§1)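 Renal lines grown in RPMI 1640 with 5% FBS and 2 mM L-glutamine, seeded into 384-well plates at 5,000–10,000 cells/well, held 2–3 h at 37 °C, 5% CO2. DMSO stocks (20 mM) serially halved ten times and added at 1:100. Cells exposed 48 h at 37 °C; CellTiter-Glo added, 10 min at room temperature, luminescence read.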

A498 = experiment: Anticancer activity against human A498 cells assessed inhibition of cell growth after 48 hrs by CellTiter-Glo luminescent assay; assay type: functional, cell-based; conditions: A498, 48 h
In short: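 Human tumour cells kept in RPMI 1640 with 5% FBS and 2 mM L-glutamine, seeded at 5,000–10,000 cells/well and left 2–3 h at 37°C, 5% CO2. Drugs taken from 20 mM DMSO stocks, serially halved ten times in DMSO, then added at 1:100 dilution. Cells exposed for 48 h at 37°C. Viability read by CellTiter-Glo luminescence after 10 min at room temperature.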

SN12C = experiment: Anticancer activity against human SN12C cells assessed inhibition of cell growth after 48 hrs by CellTiter-Glo luminescent assay; assay type: functional, cell-based; in short: as §1
786-0 = experiment: Anticancer activity against human 786-0 cells assessed inhibition of cell growth after 48 hrs by CellTiter-Glo luminescent assay; assay type: functional, cell-based; conditions: 786-0, 48 h
In short: (§2)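 Renal lines grown in RPMI 1640 with 5% FBS and 2 mM L-glutamine, plated at 5,000–10,000 cells/well in 384-well plates and held 2–3 h at 37 °C, 5% CO2. Compounds were made as 20 mM DMSO stocks, given as ten 2-fold serial dilutions diluted 1:100 into cells, and incubated 48 h. Read-out was CellTiter-Glo luminescence after 10 min at room temperature.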

ACHN = experiment: Anticancer activity against human ACHN cells assessed inhibition of cell growth after 48 hrs by CellTiter-Glo luminescent assay; assay type: functional, cell-based; in short: as §2
[1] = Anticancer activity against human CLL cells assessed as reduction in cell viability incubated for 24 hrs by Annexin/PI staining based fluorescence assay; assay type: functional
In short: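 CLL lymphocytes were taken from patients' peripheral blood (n=3) by Ficoll-Hypaque, suspended in 10% autologous plasma in RPMI, and exposed to 1, 5, 10, 20, 50 and 100 µM. Viability was measured by annexin V/propidium iodide binding. IC50 comes from one representative patient.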

TK-10 = experiment: Anticancer activity against human TK-10 cells assessed inhibition of cell growth after 48 hrs by CellTiter-Glo luminescent assay; assay type: functional, cell-based; conditions: TK-10, 48 h; in short: as §1
DNA [2] = experiment: Induction of [32P]-labeled 49-mer oligonucleotide duplex DNA 25 (unknown origin) interstrand cross-linking at 2 mM for 24 hrs without H2O2 by PAGE; assay type: functional
DNA [3] = experiment: Induction of [32P]-labeled 49-mer oligonucleotide duplex DNA 25 (unknown origin) interstrand cross-linking at 2 mM for 48 hrs in presence of 2mM H2O2 by PAGE; assay type: functional
[4] = Toxicity in healthy human lymphocytes assessed as reduction in cell viability at 10 uM after 24 hrs by Annexin/PI staining based fluorescence assay; conditions: lymphocyte
In short: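 Normal donor lymphocytes (n=2) isolated from peripheral blood by Ficoll-hypaque, in RPMI with 10% autologous plasma. Exposed to 10 µM for 24 h; % viable cells by annexin/PI binding.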

DNA [5] = experiment: Potentiation of H2O2 induced [32P]-labeled 49-mer oligonucleotide duplex DNA 25 (unknown origin) interstrand cross-linking at pH 8 in phosphate buffer solution assessed as rate constant and measured for 24 hrs by PAGE analysis; assay type: functional
CAKI-1 = experiment: Anticancer activity against human CAKI-1 cells assessed inhibition of cell growth after 48 hrs by CellTiter-Glo luminescent assay; assay type: functional, cell-based; conditions: CAKI-1, 48 h; in short: as §2
MDA-MB-468 = experiment: Anticancer activity against human MDA-MB-468 cells assessed inhibition of cell growth after 48 hrs by CellTiter-Glo luminescent assay; assay type: functional, cell-based; conditions: MDA-MB-468, 48 h
In short: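 Cells grown in RPMI 1640 with 5% fetal bovine serum and 2 mM L-glutamine, seeded at 5,000–10,000 cells/well in 384-well plates, preincubated 2–3 h at 37°C, 5% CO2. DMSO stocks (20 mM) serially diluted 2-fold ten times, then added at 1:100. Exposure 48 h at 37°C. Viability read by CellTiter-Glo luminescence after 10 min at room temperature; IC50 derived.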

CLL cell [6] = experiment: Induction of DNA damage in chronic lymphocytic leukemia patient lymphocytes assessed as gamma-H2Ax phosphorylation at Ser139 residue at 10 uM after 24 hrs by FITC-staining based flow cytometry; assay type: functional; conditions: Homo sapiens
In short: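 Patient CLL lymphocytes, Ficoll-hypaque isolated, in RPMI with 10% autologous plasma, untreated or exposed to 10 µM for 24 h. Cells washed in PBS, fixed in ice-cold 70% ethanol and held at −20 °C. Then permeabilised, stained with FITC anti-H2AX Ser139 antibody and read by flow cytometry.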

CLL cell [7] = experiment: Induction of DNA damage in chronic lymphocytic leukemia patient lymphocytes assessed as apoptosis rate at 10 uM after 24 hrs by annexin/PI staining based flow cytometry; assay type: functional; conditions: Homo sapiens
DNA [8] = experiment: Induction of [32P]-labeled 49-mer oligonucleotide duplex DNA 25 (unknown origin) interstrand cross-linking assessed as increase in cross linking with increase of pH from 2 to 9 at 2 mM for 24 hrs in presence of H2O2 by PAGE analysis; assay type: functional

Row | SMILES | IC50 (UO-31) | IC50 (A498) | IC50 (SN12C) | IC50 (786-0) | IC50 (ACHN) | IC50 [1] | IC50 (TK-10) | Activity (DNA [2]) | Activity (DNA [3]) | Activity [4] | Ka (DNA [5]) | IC50 (CAKI-1) | IC50 (MDA-MB-468) | Activity (CLL cell [6]) | Activity (CLL cell [7]) | Activity (DNA [8])
1 | O=C(O)CCCc1ccc(N(CCCl)CCCl)cc1 [CHLORAMBUCIL] | 40.7 µM | 280 µM | 135 µM | 55.5 µM | 133 µM | 98 µM | – | – | – | – | – | – | – | – | – | –
2 | N[C@@H](Cc1ccc(N(CCCl)CCCl)cc1)C(=O)O [MELPHALAN] | 42.9 µM | 135 µM | 71 µM | 19.2 µM | 52.1 µM | 76.9 µM | 54.5 µM | – | – | – | – | – | – | – | – | –
3 | COc1cc(COC(C)=O)c(B2OC(C)(C)C(C)(C)O2)c(COC(C)=O)c1 | – | – | – | – | – | – | – | 0% | 26% | – | – | – | – | – | – | –
4 | CC1(C)OB(c2c(CBr)cc(O)cc2CBr)OC1(C)C | 19.5 µM | – | 24.4 µM | 27.8 µM | 35.7 µM | 20.8 µM | 35.4 µM | 0% | 50% | Non-Toxic | 0.000201 s⁻¹ | 38.3 µM | 11 µM | Active | Active | –
5 | COc1cc(OC)c(CBr)c(B2OC(C)(C)C(C)(C)O2)c1CBr | – | – | – | – | – | – | – | – | 20% | – | – | – | – | – | – | –
6 | CC1(C)OB(c2c(CBr)cccc2CBr)OC1(C)C | 25.3 µM | 33.3 µM | 27 µM | 20.3 µM | 26.9 µM | 48.3 µM | 21.4 µM | 0% | 22% | Non-Toxic | 8.8e-05 s⁻¹ | – | 12 µM | Active | Active | –
7 | CC(=O)OCc1cccc(COC(C)=O)c1B1OC(C)(C)C(C)(C)O1 | – | – | – | – | – | – | – | 0% | 20% | – | – | – | – | – | – | –
8 | CC(=O)OCc1cc(O)cc(COC(C)=O)c1B1OC(C)(C)C(C)(C)O1 | – | – | – | – | – | – | – | 0% | 32% | – | – | – | – | – | – | –
9 | COc1c(CBr)c(B2OC(C)(C)C(C)(C)O2)c(CBr)c(OC)c1OC | – | – | – | – | – | – | – | 0% | 0% | – | – | – | – | – | – | inactive
